Laboratory results reported in ChEMBL document CHEMBL4138228, “Substituted carbamothioic amine-1-carbothioic thioanhydrides as novel trichomonicidal fungicides: Design, synthesis, and biology” (Eur J Med Chem, 2018).
In brackets after ≈: the same amount, converted by molar mass. Activity calls are given as the source filed them. The rule behind the calls is not given here.

Assays:
[1] = Selectivity index, ratio of IC50 for human HeLa cells to MIC for metronidazole-resistant Trichomonas vaginalis CDC085 ATCC 50143; format: toxicity; details: read-out: Selectivity Index
Trichomonas vaginalis [2] = assay: Antitrichomonas activity against metronidazole-susceptible Trichomonas vaginalis assessed as decrease in cell viability after 48 hrs by trypan blue exclusion method; format: functional
Trichomonas vaginalis [3] = assay: Antitrichomonas activity against metronidazole-resistant Trichomonas vaginalis CDC085 ATCC 50143 assessed as decrease in cell viability after 48 hrs by trypan blue exclusion method; format: functional; details: CDC085 ATCC 50143, 48 h
HeLa = assay: Cytotoxicity against human HeLa cells after 24 hrs by MTT assay; format: cell-based
[4] = Selectivity index, ratio of IC50 for human HeLa cells to MIC for metronidazole-susceptible Trichomonas vaginalis; format: toxicity; details: read-out: Selectivity Index
Trichomonas vaginalis [5] = assay: Antitrichomonas activity against metronidazole-susceptible Trichomonas vaginalis infected in mouse assessed as growth of abscess at 50 mg/kg, po administered for 7 days measured on day 7 post last dose (reference value: 96.5 mm'2); format: functional
Candida albicans [6] = assay: Antifungal activity against Candida albicans MTCC 183 after 48 hrs by broth microdilution method; format: functional; details: MTCC 183, 48 h
Outline: (§1)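 Broth microdilution per NCCLS guidelines in MOPS-buffered RPMI 1640; starting inoculum 1-5 x 10^3 CFU/mL; plates incubated at 35 °C; MIC recorded after 48 h; fluconazole as reference; experiments repeated three times.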

Candida parapsilosis = assay: Antifungal activity against Candida parapsilosis ATCC 22019 after 48 hrs by broth microdilution method; format: functional; details: Lodderomyces parapsilosis, ATCC 22019, 48 h; outline: as §1
Candida albicans [7] = assay: Antifungal activity against Candida albicans ATCC 10231 after 48 hrs by broth microdilution method; format: functional; details: ATCC 10231, 48 h; outline: as §1
Plasmodium falciparum [8] = assay: Antimalarial activity against chloroquine-sensitive Plasmodium falciparum 3D7 infecetd in RBC after 72 hrs by SYBR Green dye-based fluorescence assay; format: functional, organism-based; details: 3D7, Erythrocyte
Plasmodium falciparum [9] = assay: Antimalarial activity against chloroquine-resistant Plasmodium falciparum K1 infecetd in RBC after 72 hrs by SYBR Green dye-based fluorescence assay; format: functional, organism-based; details: K1, Erythrocyte
Trichomonas vaginalis [10] = assay: Selectivity ratio of MIC for metronidazole-resistant Trichomonas vaginalis CDC085 ATCC 50143 to MIC for metronidazole-susceptible Trichomonas vaginalis; format: functional
[11] = Tmax in Sprague-Dawley rat at 50 mg/kg, po measured up to 24 hrs by LC-MS/MS analysis; format: ADME, organism-based; details: in vivo
Outline: (§2)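 Male rats fasted 12-16 h before dosing (n = 4 per time point). Each received a single 50 mg/kg oral dose as a 12.5 mg/mL suspension in 1% w/v gum acacia in water, given by feeding needle. Serum was sampled up to 24 h, cleaned up by protein precipitation and assayed by LC-MS/MS (MRM, phenacetin internal standard, linear 1-200 ng/mL). Parameters were derived by non-compartmental analysis.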

Trichomonas vaginalis [12] = assay: Antitrichomonas activity against metronidazole-susceptible Trichomonas vaginalis infected in mouse assessed as growth of abscess at 100 mg/kg, po administered for 7 days measured on day 7 post last dose (reference value: 96.5 mm'2); format: functional
Sporothrix schenckii = assay: Antifungal activity against Sporothrix schenckii after 48 hrs by broth microdilution method; format: functional; outline: as §1
Trichomonas vaginalis [13] = assay: Inhibition of free sulfhydryl group in Trichomonas vaginalis at MIC after 24 hrs by mBBr dye-based fluorescence microscopic method
Outline: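 Cells were pelleted (700 xg, 10 min, 4°C) and washed in PBS. They were then labelled in the dark with a fluorometric thiol detector prediluted 100x. Imaging used epifluorescence microscopy through a UV-1A filter, with the same exposure for all samples, and was assessed qualitatively.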

Candida albicans [14] = assay: Antifungal activity against Candida albicans ATCC 14053 after 48 hrs by broth microdilution method; format: functional; details: ATCC 14053, 48 h; outline: as §1
Trichomonas vaginalis [15] = assay: Potency index, ratio of metronidazole MIC to test compound MIC for metronidazole-susceptible Trichomonas vaginalis; format: functional
Candida albicans [16] = assay: Antifungal activity against Candida albicans ATCC 66027 after 48 hrs by broth microdilution method; format: functional; details: ATCC 66027, 48 h; outline: as §1
[17] = Cmax in Sprague-Dawley rat at 50 mg/kg, po measured up to 24 hrs by LC-MS/MS analysis; format: ADME, organism-based; parameters: dose 50 mg/kg, route oral; details: in vivo; outline: as §2
Trichomonas vaginalis [18] = assay: Potency index, ratio of metronidazole MIC to test compound MIC for metronidazole-resistant Trichomonas vaginalis CDC085 ATCC 50143; format: functional
[19] = Elimination half life in Sprague-Dawley rat at 50 mg/kg, po measured up to 24 hrs by LC-MS/MS analysis; format: ADME, organism-based; details: in vivo, read-out: beta t1/2 (converted); outline: as §2
Rattus norvegicus [20] = assay: AUClast in Sprague-Dawley rat at 50 mg/kg, po measured up to 24 hrs by LC-MS/MS analysis; format: ADME, organism-based; parameters: time < 24 hr, dose 50 mg/kg, route oral; details: in vivo; outline: as §2
Trichomonas vaginalis [21] = assay: Antitrichomonas activity against metronidazole-susceptible Trichomonas vaginalis infected in mouse assessed as growth of abscess at 50 to 100 mg/kg, po administered for […] post last dose (reference value: 96.55 mm'2); format: functional
Rattus norvegicus [22] = assay: Volume of distribution at steady state in Sprague-Dawley rat at 50 mg/kg, po measured up to 24 hrs by LC-MS/MS analysis; format: ADME, organism-based; details: in vivo; outline: as §2
Candida albicans [23] = assay: Antifungal activity against Candida albicans patient isolate after 48 hrs by broth microdilution method; format: functional; outline: as §1
Rattus norvegicus [24] = assay: Clearance in Sprague-Dawley rat at 50 mg/kg, po measured up to 24 hrs by LC-MS/MS analysis; format: ADME, organism-based; details: in vivo; outline: as §2
Nakaseomyces glabratus = assay: Antifungal activity against Candida glabrata ATCC 2001 after 48 hrs by broth microdilution method; format: functional; details: ATCC 2001, 48 h; outline: as §1
[25] = system: Trichophyton mentagrophytes; assay: Antifungal activity against Trichophyton mentagrophytes after 48 hrs by broth microdilution method; format: functional; outline: as §1
Cryptococcus neoformans = assay: Antifungal activity against Cryptococcus neoformans after 48 hrs by broth microdilution method; format: functional; outline: as §1

Structure (SMILES)	selectivity ratio [1]	MIC (Trichomonas vaginalis [2]) [µM]	MIC (Trichomonas vaginalis [3]) [µM]	IC50 (HeLa) [µM]	selectivity ratio [4]	Activity (Trichomonas vaginalis [5]) [mm2]	MIC (Candida albicans [6]) [µM]	MIC (Candida parapsilosis) [µM]	MIC (Candida albicans [7]) [µM]	IC50 (Plasmodium falciparum [8]) [µM]	IC50 (Plasmodium falciparum [9]) [µM]	MIC (Sporothrix schenckii) [µM]	MIC (Candida albicans [14]) [µM]	Ratio (Trichomonas vaginalis [15])	MIC (Candida albicans [16]) [µM]	Ratio (Trichomonas vaginalis [18])	MIC (Candida albicans [23]) [µM]	MIC (Nakaseomyces glabratus) [µM]	MIC [25] [µM]	MIC (Cryptococcus neoformans) [µM]	also measured
Cc1ncc([N+](=O)[O-])n1CCO [METRONIDAZOLE]	> 13	18.2 (≈ 3.12 µg/mL)	365 (≈ 62.6 µg/mL)	> 5000	> 277	2.35															
CN(C)C(=S)SC(=S)N1CCN(c2ncccn2)CC1	131	4.77 (≈ 1.56 µg/mL)	38.2 (≈ 12.5 µg/mL)	> 5000	1050	1.57	76.5 (≈ 25 µg/mL)	153 (≈ 50.1 µg/mL)	153 (≈ 50.1 µg/mL)	0.76	1.85	153 (≈ 50.1 µg/mL)	153 (≈ 50.1 µg/mL)	3.8	38.2 (≈ 12.5 µg/mL)	9.5	153 (≈ 50.1 µg/mL)	153 (≈ 50.1 µg/mL)	153 (≈ 50.1 µg/mL)	153 (≈ 50.1 µg/mL)	selectivity ratio (Trichomonas vaginalis [10]): 8; Tmax [11]: 2 h; Activity (Trichomonas vaginalis [12]): 0.79 mm2; inhibition (Trichomonas vaginalis [13]): Active; Cmax [17]: 0.0471 µg/mL; half-life [19]: 2.6 h; AUClast (Rattus norvegicus [20]): 0.1405 µg·h/mL; Activity (Trichomonas vaginalis [21]): 1 - 2.5 mm2; Vdss (Rattus norvegicus [22]): 12.6 L/kg; CL (Rattus norvegicus [24]): 4.9 L/h/kg
CN(C)C(=S)SC(=S)N1CCN(C(=O)c2ccco2)CC1	16	18.2 (≈ 6.26 µg/mL)	146 (≈ 50.1 µg/mL)	2380	130		72.9 (≈ 25 µg/mL)	146 (≈ 50.1 µg/mL)	146 (≈ 50.1 µg/mL)	0.79	1.76	72.9 (≈ 25 µg/mL)	146 (≈ 50.1 µg/mL)	1 - 3.8	72.9 (≈ 25 µg/mL)	1.3 - 9.5	146 (≈ 50.1 µg/mL)	146 (≈ 50.1 µg/mL)	72.9 (≈ 25 µg/mL)	146 (≈ 50.1 µg/mL)	
CN(C)C(=S)SC(=S)N1CCN(C(=O)OC(C)(C)C)CC1	18	17.9 (≈ 6.24 µg/mL)	71.4 (≈ 25 µg/mL)	1310	73		143 (≈ 49.9 µg/mL)	143 (≈ 49.9 µg/mL)	143 (≈ 49.9 µg/mL)	0.78	1.74	143 (≈ 49.9 µg/mL)	143 (≈ 49.9 µg/mL)	1 - 3.8	71.4 (≈ 25 µg/mL)	1.3 - 9.5	143 (≈ 49.9 µg/mL)	143 (≈ 49.9 µg/mL)	143 (≈ 49.9 µg/mL)	143 (≈ 49.9 µg/mL)	
